Screening results as filed in PubChem.
TRPC4 act: TRPC4 (mouse) channel activation; actives 0.49% (n = 310,000); HEK293 TRPC4beta/mu-opioid, Fluo4 calcium fluorescence; hits give high values; B-score at 10 µM;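 active = B-score above 5 SD of library B-scores, and initial fluorescence ratio not above library mean plus 5 SD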;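 note: positive B-score marks a calcium rise read as TRPC4 activation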
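Incubation: 45 min room-temperature Fluo4 loading, 110 s read / System: HEK293 cells stably co-expressing mouse TRPC4beta and mu-opioid receptor / Signal: Fluo4 fluorescence, kinetic / Control set: buffer (low) and maximal DAMGO (high) / Measure: integrated baseline-normalised fluorescence ratio, converted to per-well B score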
TRPC4 potent: allosteric potentiators of mouse TRPC4 channel; Q9QUQ5; HEK293 TRPC4beta/mu-opioid, DAMGO EC20, Fluo-4 Ca2+ flux; hits give high values; B-score at 10 µM; actives 0.42% (n = 310,000);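 active = B-score of calcium response area above 5 SD of library B-scores, with initial fluorescence ratio within 5 SD of library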;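 note: B-score of integrated fluorescence ratio over time as area under calcium response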
TRPC6 activator: activators of mouse TRPC6 channel | HEK293-TRPC6 membrane potential dye fluorescence; hits give high values | AID 2550 | Q61143 | actives 0.13% (n = 310,000) | B-score at 10 µM;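 active = B-score of the integrated fluorescence ratio above library mean plus 3 SD, and starting fluorescence ratio within library mean plus 5 SD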;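 note: higher score means more depolarization so channel activation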
TRPC6 inh: inhibitors of mouse TRPC6 channel; Q61143; HEK293-TRPC6, membrane potential dye, ACh-evoked depolarization; hits give low values; B-score at 10 µM; actives 1.1% (n = 310,000); AID 2553;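 active = B-score under library mean minus 3 SD, initial fluorescence not abnormally high, positive integrated signal ratio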;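 note: B-score derived from integrated fluorescence ratio over the kinetic read; more negative B-score means stronger inhibition of depolarization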
TRPC4 inh: blocks the mouse TRPC4 cation channel. B-score at 10 µM. actives 0.39% (n = 300,000). HEK293 TRPC4beta/mu-opioid, DAMGO-evoked Fluo4 calcium flux; hits give low values. Q9QUQ5;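 active = B-score over 3 SD under the library average, no early fluorescence shift, positive overall ratio signal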
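material = TRPC4beta/mu-opioid receptor HEK293 cell line | probe or stimulus = sequential submaximal and maximal DAMGO stimulation | compound dosing = one concentration per compound | measured by = Fluo4 Ca2+ flux fluorescence | evaluation = integrated fluorescence ratio relative to baseline, converted to per-well B score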
TRPC4 sel inh 2: second selectivity test of TRPC6 inhibitors: effect on mouse TRPC4. actives 42% (n = 920). inhibition, % at 10 µM. HEK293 TRPC4/MOR, membrane potential dye fluorescence; channel activated by saturating DAMGO dose. shares compounds with TRPC6 inh;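 active = compounds whose fluorescence signal differed from control wells by over 3 SD, either direction, in both duplicate plates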
TRPC4 spec: selectivity of TRPC6 inhibitors: effect on mouse TRPC4; actives 61% (n = 920); activity change, negative = inhibition, % at 10 µM; AID 2777; HEK293 TRPC4/mu-opioid, membrane potential fluorescence; shares compounds with TRPC6 inh;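 active = rise or fall in signal beyond 3 SD of buffer-only wells in both replicate plates, either sign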;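 note: integrated kinetic ratio of fluorescence range over baseline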
HEK293 MPD ctr 2-1: second counter-screen for TRPC6 inhibitors: parental HEK293 cells; shares compounds with TRPC6 inh; parental HEK293 membrane potential dye fluorescence; maximal acetylcholine challenge after compound addition; actives 31% (n = 920); signal change vs control, % at 10 µM;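 active = membrane potential signal moving either way by over 3 SD of the maximum-effect control, in both duplicate plates, meaning non-specific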
HEK293 MPD ctr-1: parental HEK293 nonspecific activity of TRPC6 inhibitors | shares compounds with TRPC6 inh | actives 60% (n = 920) | membrane potential signal change, % at 10 µM | parental HEK293 membrane potential dye fluorescence | AID 2780;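 active = membrane potential signal shifting up or down by more than 3 SD of buffer-only wells, on both duplicate plates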
HEK293 MPD ctr-2: counter-screen for TRPC6 modulators: effect in parental HEK293 cells; shares compounds with TRPC6 inh; membrane potential dye fluorescence; membrane potential signal change, % at 10 µM; actives 51% (n = 2,400); AID 488924;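 active = membrane potential signal moves up or down beyond 5 SD from buffer-only wells, on both duplicate plates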
HEK293 MPD ctr 2-2: parental HEK293 nonspecific activity of TRPC6 modulators, second screen; inhibition, % at 10 µM; shares compounds with TRPC6 inh; membrane potential dye fluorescence; after compound, maximal acetylcholine stimulation; AID 488926; actives 14% (n = 2,400);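 active = membrane potential signal drops by more than 5 SD from the mean control signal, in both duplicate plates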;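 note: plate controls were acetylcholine ECmax control wells for no effect and buffer only wells for full effect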
TRPC4 ctr mod: mouse TRPC4 off-target activity of TRPC6 modulators; AID 488927; actives 69% (n = 2,400); shares compounds with TRPC6 inh; HEK293 TRPC4/mu-opioid, membrane potential fluorescence; percent change from control (negative = decrease, positive = increase), % at 10 µM;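 active = membrane potential signal moved up or down beyond 5 SD of buffer control wells, in both duplicate plates, actives on both sides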;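 note: plate controls were assay buffer wells for no effect and DAMGO maximal-effect wells for full effect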
TRPC4 ctr inh 2: mouse TRPC4 off-target activity of TRPC6 modulators, second screen. HEK293 TRPC4/mu-opioid, membrane potential dye fluorescence; stimulated with maximal-effect DAMGO. shares compounds with TRPC6 inh. inhibition, % at 10 µM. actives 55% (n = 2,400);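 active = drop in membrane potential signal beyond 5 SD of the control wells in both duplicate plates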;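 note: TRPC4 counter screen for TRPC6 hits run under conditions tuned for TRPC6 not TRPC4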
TRPC6 block conf: confirmation of mouse TRPC6 inhibitors; inhibition, % at 10 µM; actives 43% (n = 3,300); HEK293-TRPC6, membrane potential dye, ACh-evoked depolarization; shares compounds with TRPC6 inh;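 active = fluorescence ratio falls more than 5 SD below the full-stimulation control mean, in both duplicate runs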;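 note: integrated fluorescence ratio of peak minus minimum over baseline after agonist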
TRPC6 act confirm: mouse TRPC6 activator confirmation | shares compounds with TRPC6 inh | HEK293-TRPC6 membrane potential dye fluorescence, FDSS | activation, % at 10 µM | actives 11% (n = 2,800);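 active = ratio signal rise beyond 5 SD above unstimulated control wells' mean, seen in both duplicate runs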;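 note: plate controls were buffer EC0 wells for no effect and acetylcholine ECmax response for full effect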
* = called active by the depositor; i = inactive; nt = not tested or not shown; + = active, no number. Compounds with a hit are over-represented: about 2.3% of the library has one in this group of screens.

SMILES	TRPC4 act	TRPC4 potent	TRPC6 activator	TRPC6 inh	TRPC4 inh	HEK293 MPD ctr-2	HEK293 MPD ctr 2-2	TRPC4 ctr mod	TRPC4 ctr inh 2	TRPC6 block conf	TRPC6 act confirm	others
O=C(/C=C/NNC(=O)c1ccccc1)c1ccccc1	i	i	i	-6.2*	i	i	i	i	i	i	i
Cc1cc(C)n2[nH]c(=O)c(N=Nc3ccc(S(N)(=O)=O)cc3)c2n1	i	i	i	-15*	i	-397%*	102%*	-60%*	68%*	79%*	i
COC(=O)c1c(NC(=O)C2CCCCC2C(=O)O)sc2c1CCCCC2 (stereo unspecified)	i	i	i	i	i	nt	nt	nt	nt	nt	nt
CN(C)c1ccc(/C=C/C(=O)c2cccnc2)cc1	i	i	133*	i	i	+	+	470%*	160%*	nt	864%*
C#CCn1cnc2c(oc3ccccc32)c1=O	i	i	i	-5*	i	i	i	i	i	i	i
COc1cc(NC(=O)CC(C)S(=O)(=O)c2ccc3c(c2)NC(=O)CO3)cc(OC)c1OC (stereo unspecified)	i	i	i	i	i	nt	nt	nt	nt	nt	nt
COC(=O)c1cc(C(=O)c2c(C)cc3ccccn23)cc([N+](=O)[O-])c1	i	i	i	i	i	nt	nt	nt	nt	nt	nt
CNS(=O)(=O)c1cccc(C(=O)OCc2cc(=O)oc3c(C)c(O)ccc23)c1	i	i	i	-6.3*	i	i	i	i	54%*	i	i
Cc1cccc(OCC(O)Cn2c(=N)n(Cc3ccccc3)c3ccccc32)c1 (stereo unspecified)	55*	i	i	-5.7*	i	145%*	i	68%*	112%*	50%*	nt
Cc1ccc(Nc2nc(NCCO)c3ccccc3n2)cc1C	i	i	i	-6.5*	i	i	77%*	-16%*	86%*	79%*	i
CN1CCCCc2c1nc1ccccc1c2N (tested in a mixture with another compound)	i	i	i	-8.6*	-7*	nt	nt	nt	nt	87%*	i	TRPC4 sel inh 2=4.5%*;TRPC4 spec=-19%*;HEK293 MPD ctr 2-1=i;HEK293 MPD ctr-1=-252%*
CC(C)NC(=O)CCc1nc2cccnc2n1-c1ccccc1	i	i	i	-5.9*	i	i	i	i	i	i	i
CN(C(=O)c1cc2c(s1)-c1ccccc1S(=O)(=O)C2)c1ccccc1	i	i	i	i	i	nt	nt	nt	nt	nt	nt
CC(=O)c1cc2c(cc1NC(=O)c1ccccc1C)OCO2	i	i	i	i	i	nt	nt	nt	nt	nt	nt
O=C(OCc1ccccc1)N1CCc2ccccc21	i	i	i	i	i	nt	nt	nt	nt	nt	nt
Cc1cccc(NC(=S)NC2CC3CCCC(C2)N3Cc2cccs2)c1 (stereo unspecified)	i	i	i	-7*	i	nt	nt	nt	nt	i	i	TRPC4 sel inh 2=i;TRPC4 spec=i;HEK293 MPD ctr 2-1=i;HEK293 MPD ctr-1=-0.4%*
CCN1CCc2c(sc(NC(=O)c3ccc(S(=O)(=O)N4CCCCCC4)cc3)c2C(=O)NC)C1	i	i	i	i	i	nt	nt	nt	nt	nt	nt
NCC(c1ccccc1)(c1ccccc1)c1ccccc1	117*	i	i	-6.6*	-8*	i	i	18%*	74%*	42%*	i
CN(C)CCn1c(=O)n(Cc2ccccc2)c(=O)c2c3c(sc21)CCCCC3	i	i	i	i	i	nt	nt	nt	nt	nt	nt
CCOC(=O)c1c2n(c3c(NCc4ccccc4)ncnc13)CCCC2	i	i	i	-5.2*	i	-94%*	66%*	-16%*	46%*	54%*	i
CSc1ccccc1C(=O)NCC(c1ccco1)N(C)C (stereo unspecified)	i	i	i	i	i	nt	nt	nt	nt	nt	nt
COc1ccccc1C(=O)OCCNC(=O)Cn1cnc2c1c(=O)n(C)c(=O)n2C	i	i	i	i	i	nt	nt	nt	nt	nt	nt
CC1(C)CC(=O)c2c(O)cc(O)cc2O1	i	i	i	i	i	nt	nt	nt	nt	nt	nt
CN(C)CCNC(=O)c1sc2nc(-c3ccccc3)cc(C(F)(F)F)c2c1N	83*	i	16*	i	i	312%*	i	57%*	45%*	nt	144%*
O=C(c1ccc([N+](=O)[O-])cc1)N(Cc1ccc(Br)cc1)N1C(=O)CCCC1=O	45*	i	16*	-9.8*	i	458%*	186%*	38%*	34%*	68%*	100%*
O=C(CCCn1c(=O)[nH]c2ccccc2c1=O)NC1CCCCCC1	i	i	i	i	i	nt	nt	nt	nt	nt	nt
COCCCN(C(=S)NC(=O)c1ccc(C(C)(C)C)cc1)c1c(N)n(Cc2ccccc2)c(=O)[nH]c1=O	i	i	i	i	i	nt	nt	nt	nt	nt	nt
CS(=O)c1ccccc1-c1nc(-c2cccc(Cl)c2)no1 (stereo unspecified)	i	i	i	-9.8*	i	nt	nt	nt	nt	i	i	TRPC4 sel inh 2=i;TRPC4 spec=i;HEK293 MPD ctr 2-1=i;HEK293 MPD ctr-1=i
